Compound activity deposited in PubChem BioAssay by several laboratories.
AHR act – activators of human aryl hydrocarbon receptor | activation, % at 5 µM | AHR-responsive luciferase reporter cells, luminescence | P35869 | 2.5% of 320,000 active; in the data active = activation above about 47%;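 also: 0% = vehicle wells and 100% = reference agonist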
ABCB6 inh 2 – human ABCB6 transporter inhibition | Q9NP58 | K562-ABCB6 porphyrin accumulation, flow cytometry, 1 h; stronger effect = lower value | fluorescence ratio to DMSO, % at 10 µM | 0.19% of 360,000 active | AID 602162;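 active = fluorescence ratio to DMSO below 75%, the collection mean minus 3 SD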;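 also: signal is porphyrin accumulated inside mitochondria; 100% equals median channel fluorescence of DMSO control wells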
STAT3 activator – increases IL-6 driven STAT3 reporter signal | U3A cells, IL-6 STAT3-luciferase reporter, luminescence; 100% = signal with IL-6 EC80 alone | activation (% of control), % at 5.6 µM | 0.91% of 190,000 active;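 active = activation above the screen-wide mean of compound activation plus 3 SD, cut at about 130% in these data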;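 also: 0% = background luminescence of wells with medium and substrate only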
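Assay system – human STAT1-deficient U3A cells with stable STAT3-luciferase reporter · Also added – IL-6 (33 ng/mL) · Schedule – compound 1 h, then IL-6 6 h at 37 °C · Technique – reporter luminescence signal · Evaluation – % activation versus median of IL-6-stimulated wells · Benchmarks – IL-6-only wells as 100% reference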
FXN GAA850 act – frataxin GAA850 promoter activation; 0.56% of 360,000 active; activation, % at 6 µM; HEK293 lucGAA850 FXN promoter luciferase reporter, 24 h; percent of 10 µM SAHA response;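 active = activation above the average of all compounds screened plus 3 SD, cutoff fixed separately per campaign, cut at about 7.5% in these data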;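 also: 0% = DMSO wells and 100% = 10 µM SAHA wells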
* hit, by the source's call; / = no result given. A selection: hits, their analogues and other compounds. The true share with any hit is near 3.3%.

SMILES	AHR act	ABCB6 inh 2	STAT3 activator	FXN GAA850 act
COc1cccc(OC)c1C(=O)OCCCOC(=O)c1c(OC)cccc1OC	6.5	100.0	/	2.1
COc1cccc(NC(=O)c2cc([N+](=O)[O-])ccc2NCc2cccnc2)c1	66.3*	100.0	104.6	-0.3
Cc1cc(C)n(-c2ncccc2[N+](=O)[O-])n1	-1.4	100.0	/	-1.7
c1ccc(CNc2nc(-c3cccs3)nc3ccccc23)cc1	/	96.0	86.7	0.8
C/C(=N\Nc1nc2ccccc2s1)c1ccc(Br)s1	53.5*	90.0	125.6	0.8
O=C1CSC(c2ccccc2)N1Cc1ccccn1 (stereo not drawn)	/	108.0	/	0.0
O=C(CNC(=O)c1ccc(F)cc1)N/N=C/c1cn[nH]c1-c1ccccc1	41.4	100.0	105.0	2.3
Cc1ccc(NC(=O)c2cc(C)nc3ccccc23)cc1	67.5*	101.0	/	2.4
CCOC(=O)N1CCN(c2ccc(N3C(=O)CCCC3=O)cc2[N+](=O)[O-])CC1	1.2	99.0	97.2	0.5
Cc1cccc(N2CCN(c3ccc(N4C(=O)CCCC4=O)cc3[N+](=O)[O-])CC2C)c1 (stereo not drawn)	70.0*	102.0	86.6	0.3
CC(=O)c1c(C)[nH]c(C(=O)Nc2cccnc2)c1C	57.1*	84.0	100.5	-1.7
CNC(=S)N/N=C/c1c(C)cccc1Cl	-0.2	99.0	/	-1.5
C=CCSc1nc2sc3c(c2c(=O)n1CC)CCc1ccccc1-3	56.3*	103.0	114.8	1.9
Cc1nc(Nc2ccccc2)sc1-c1ccccc1	72.2*	89.0	89.5	6.4
Nc1cccc(CCc2nc3cc4ccccc4cc3[nH]2)c1	62.0*	98.0	111.6	0.5
CN=c1sc(C(=O)Nc2cccc(Cl)c2)cc(=O)n1C	3.3	103.0	103.1	-0.5
CCOC(=O)c1cccc(NC(=O)CSc2nnc(-c3cccnc3)n2C)c1	13.5	98.0	102.8	-0.6
Cc1nc2ccccn2c1C(=O)/C=C/c1cccc([N+](=O)[O-])c1	59.8*	98.0	93.6	3.0
COc1ccc(S(=O)(=O)NC(=O)C2(C)CCN2C(=O)CC2CCCC2)cc1 (stereo not drawn)	/	83.0	/	1.3
Brc1ccccc1-c1nnc2sc(-c3ccc4c(c3)OCCO4)nn12	7.3	104.0	101.7	-3.1
O=C(CN1CCN(S(=O)(=O)c2ccc(Br)s2)CC1)N1CCCCC1	1.4	96.0	/	-1.9
CC(=O)c1c(C)[nH]c(C(=O)Nc2ccc(C)c(C)c2)c1C	-16.1	101.0	79.9	1.6
O=C(NC1=C(Nc2ccc(Cl)cc2)C(=O)c2ccccc2C1=O)c1ccccc1	69.2*	94.0	116.0	-4.5
O=C(Nc1cccc(C(F)(F)F)c1)N(Cc1ccc(Cl)cc1)CC(O)C(F)(F)F (stereo not drawn)	9.8	92.0	113.9	-1.6
CCOc1cccc(/C=N/NC(=O)c2cccnc2)c1O	14.0	100.0	/	-1.6
SMILES	AHR act	ABCB6 inh 2	STAT3 activator	FXN GAA850 act
O=C(N/N=C/c1cccnc1)c1ccc(Cn2cc([N+](=O)[O-])cn2)o1	62.5*	89.0	95.0	-0.1
CCCCn1c(N)c(N(CCOC)C(=O)c2cc(S(=O)(=O)N3CCOCC3)ccc2Cl)c(=O)[nH]c1=O	/	97.0	/	-0.3
COc1cc(/C=C2/SC(=Nc3ccc(O)cc3)NC2=O)cc(OC)c1O	7.8	222.0	95.1	4.3
CCCC(=O)Nc1ccc2nn(-c3ccc(OC)cc3)nc2c1	18.2	100.0	/	1.7
COc1cc(C2C(C#N)=C(N)Oc3cc(O)ccc32)cc(OC)c1OC (stereo not drawn)	1.2	104.0	112.2	-4.3
OCCCNc1nc(-c2ccccc2)nc2c1oc1ccccc12	50.1*	98.0	/	-0.1
COc1ccc(C2CC(=O)c3sc(NC(C)=O)nc3C2)cc1 (stereo not drawn)	8.3	92.0	107.7	-2.6
COc1cc2c(cc1NC(=O)CSc1nc3ccc(C)cc3[nH]1)oc1ccccc12	57.3*	/	96.6	/
CCC1c2ccc(C)n2CCN1C(=O)Nc1ccccc1OC (stereo not drawn)	48.0*	108.0	103.9	5.8
Clc1ccc(-c2nc3cnccn3c2Nc2ccc3c(c2)OCO3)cc1	16.8	95.0	98.8	-1.5
COc1ccc(NC(=O)Nc2nnc(-c3ccco3)s2)cc1	64.4*	100.0	/	5.2
CCc1nnc(NC(=O)CSc2ccc(Cl)cc2)s1	3.5	94.0	/	1.0
Cc1nc(N)sc1C(=O)N/N=C/c1ccccc1[N+](=O)[O-]	57.5*	95.0	101.5	5.7
CN1C[C@@H]2[C@@H]3C(=O)N(Cc4ccccc4)C(=O)[C@@H]3[C@](C)(C1=O)N2C(=O)c1ccc(F)cc1	/	88.0	/	0.2
CC(=O)Nc1cc2nn(-c3ccccc3)nc2cc1C	55.4*	100.0	/	3.9
O=c1[nH]c(/C=C2\C=Nc3ccccc32)c(O)n1Cc1ccccc1F	16.4	99.0	93.7	-1.4
CC(/C=C(\NC(=O)c1ccccc1)C(=O)N=Nc1c(O)[nH]c2ccc(C)cc12)=C\c1ccccc1	26.7	73.0*	131.5	-5.7
O=C(Nc1cccc(-c2csc(Nc3cccc(C(F)(F)F)c3)n2)c1)c1ccccc1	46.8	100.0	/	-0.5
CC(C)CCNC(=O)Nc1ccc2c(c1)N(C)C(=O)CS2	47.3*	102.0	104.4	-0.4
Cc1ccc([N+](=O)[O-])cc1NC(=O)c1ccc(-c2ccccc2)cc1	67.1*	94.0	96.9	-3.3
O=C(Nc1ccccc1-c1ccccc1)c1cccc([N+](=O)[O-])c1	56.0*	88.0	92.0	0.1
COc1cc(OC)cc(-c2cc(N)n(S(=O)(=O)c3cccc4nsnc34)n2)c1	54.6*	103.0	/	2.2
Cc1ccc(CC2S/C(=C(/C#N)C(=O)NCc3ccco3)N(c3ccccc3)C2=O)cc1 (stereo not drawn)	-0.1	108.0	96.5	-1.8
COc1ccc(S(N)(=O)=O)cc1C(=O)OCC1CCCCC1	0.8	95.0	/	2.0
CCCCn1c(N)c(N(CCOC)C(=O)C2CC(=O)N(Cc3ccco3)C2)c(=O)[nH]c1=O (stereo not drawn)	0.2	98.0	/	0.6
SMILES	AHR act	ABCB6 inh 2	STAT3 activator	FXN GAA850 act
O=C(CN1C(=O)NC(Cc2c[nH]c3ccccc23)C1=O)Nc1ccc(F)cc1F (stereo not drawn)	2.9	96.0	/	1.5
N/C(=N\OC(=O)c1cc(Cl)ccc1Cl)c1ccncc1	3.8	90.0	99.5	1.3
COc1cc2ccccc2cc1C(=O)NC1CCCC1	77.4*	105.0	/	6.0
COc1cc2c(cc1NC(=O)CSCC(=O)O)oc1ccccc12	12.3	90.0	128.7	1.0
CC1(C)Nc2ccccc2C(=O)N1c1ccc(Br)cc1	59.0*	97.0	/	0.9
Cc1ccc(NCc2nnc(SCC(=O)Nc3cc(C)on3)n2C)cc1	5.2	97.0	100.2	0.3
CN(C)c1ccc(/C=C2/NC(=O)NC2=O)cc1	108.3*	101.0	92.9	0.8
CCCCn1c(N)c(N(CCC(C)C)C(=O)CC2CCCCC2)c(=O)[nH]c1=O	-2.4	95.0	/	1.1
CCC1=Nc2cc(C(=O)NCCN3CCOCC3)ccc2Sc2ccccc21	1.5	106.0	/	2.8
